GAA850 FXN act: FXN promoter activators, primary screen, cell-based, luciferase luminescence, HEK293 lucGAA850 | HEK293 lucGAA850 FXN promoter luciferase reporter, 24 h; percent of 10 µM SAHA response | activation, % at 6 µM | 360,000 tested, 0.56% active;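 active = activation above the average of all compounds screened plus 3 SD, cutoff fixed separately per campaign, cut at about 7.5% in these data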;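 also: 0% = DMSO wells and 100% = 10 µM SAHA wells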
SR-BI HDL uptake: inhibitors of SR-BI mediated HDL lipid uptake, primary screen, ldlA[mSR-BI] cells, fluorescence, single point; ldlA[mSR-BI] CHO cells, DiI-HDL uptake fluorescence, 3 h; 320,000 tested, 0.96% active; Scavenger receptor class B member 1 (Mus musculus), Q61009; AID 488896, 2010; inhibition, % at 12.5 µM;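 active = mean replicate inhibition of at least 70% and a set share of replicates each scoring 70 or more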;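 also: 0% = median of neutral control wells and 100% = median of positive control wells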
HIF activator: HIF pathway transcriptional activators, primary screen, cell-based, U2OS HRE-luciferase, luminescence; U2OS HRE-luciferase reporter; normalized: DMSO 0%, desferrioxamine 100%; activation, % at 7.5 µM (by protocol); 300,000 tested, 0.32% active;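 active = mean activation of at least 10% of the iron chelator positive control signal, with at least half of replicates also reaching 10%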
AHR act: AHR activators, primary screen, cell-based, luminescence, luciferase reporter, human. Aryl hydrocarbon receptor (Homo sapiens), P35869. AHR-responsive luciferase reporter cells. activation, % at 5 µM. 320,000 tested, 2.5% active. AID 2796, 2010; in the data active = activation above about 47%;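 also: 0% = vehicle wells and 100% = reference agonist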
SR-BI DiI-HDL act: activators of SR-BI mediated DiI-HDL uptake, primary screen, ldlA[mSR-BI] CHO cells, DiI fluorescence | 320,000 tested, 0.096% active | activation, % at 12.5 µM | AID 504775, 2011 | 3 h; 100 = double the neutral-control signal;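 active = mean replicate activation of at least 60% and every replicate at or above 60%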;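 also: 0% = median plate neutral-control signal and 100% = twice that signal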
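Assay system: CHO ldlA[mSR-BI] cells, LDL receptor-null, SR-BI overexpressing; medium: Ham's F12 with 0.5% BSA, HEPES 25 mM, pH 7.4; also added: DiI-HDL 10 µg/mL; timing: 3 h uptake period with compound, 37 °C; signal: DiI fluorescence, bottom read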
ABCB6 inh MLPCN: ABCB6 transporter inhibitors, primary screen, K562-ABCB6 cells, flow cytometry, MLPCN library; 360,000 tested, 0.19% active; AID 602162, 2011; K562-ABCB6 porphyrin accumulation, 1 h; active compounds read low; fluorescence ratio to DMSO, % at 10 µM;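 active = fluorescence ratio to DMSO below 75%, the collection mean minus 3 SD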;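 also: signal is porphyrin accumulated inside mitochondria; 100% equals median channel fluorescence of DMSO control wells; lower ratio means ABCB6 inhibition with less porphyrin fluorescence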
* = called active by the depositor. Only some compounds are listed: those with a hit (about 3.9% of all), similar ones and a draw of the others.

How did CCCn1cnc2cc(NC(=O)c3ccco3)ccc21 do in these assays?
GAA850 FXN act: 4; SR-BI HDL uptake: 16; HIF activator: 1; AHR act: 60*; SR-BI DiI-HDL act: -16; ABCB6 inh MLPCN: 95

How did COc1ccc(/C=C2\SC(=S)N(CC(=O)NCCO)C2=O)cc1 do in these assays?
GAA850 FXN act: 1; SR-BI HDL uptake: 6; HIF activator: 0; AHR act: 1; SR-BI DiI-HDL act: -6; ABCB6 inh MLPCN: 102

What do the screens show for `COc1cccc(NC(=O)COC(=O)COc2ccccc2[N+](=O)[O-])c1`?
GAA850 FXN act: 3; SR-BI HDL uptake: -46; HIF activator: 0; AHR act: 1; SR-BI DiI-HDL act: 46; ABCB6 inh MLPCN: 101

What do the screens show for `COC(=O)[C@]1(Cc2ccccc2)N[C@H](CN(C)C(=O)Nc2ccc(Cl)cc2)[C@@H]2C(=O)N(Cc3ccccc3)C(=O)[C@@H]21`?
GAA850 FXN act: -2; SR-BI HDL uptake: 7; AHR act: 2; SR-BI DiI-HDL act: -7; ABCB6 inh MLPCN: 105

Results for COC(=O)c1ccc(OC)c(CSc2nnc(COc3cccc(C)c3)o2)c1 ?
GAA850 FXN act: 0; SR-BI HDL uptake: 25; HIF activator: 0; AHR act: 2; SR-BI DiI-HDL act: -25; ABCB6 inh MLPCN: 90

Results for COc1ccc2nc(NC(=O)CSc3nccc(C)n3)sc2c1 ?
GAA850 FXN act: 0; SR-BI HDL uptake: 6; HIF activator: 39*; AHR act: 0; SR-BI DiI-HDL act: -6; ABCB6 inh MLPCN: 86

How did Cc1ccc(C(=O)c2coc3c2C(=O)C(=O)c2ccccc2-3)cc1 do in these assays?
GAA850 FXN act: -1; SR-BI HDL uptake: -16; HIF activator: 2; AHR act: 50*; SR-BI DiI-HDL act: 16; ABCB6 inh MLPCN: 102

How did COc1cc(OC)cc(-c2cc(NC(C)=O)n[nH]2)c1 do in these assays?
GAA850 FXN act: 0; SR-BI HDL uptake: 0; HIF activator: 0; AHR act: 46; SR-BI DiI-HDL act: 0; ABCB6 inh MLPCN: 95

Results for Cc1ccc(OCc2ccc(C(=O)NN)o2)c([N+](=O)[O-])c1 ?
GAA850 FXN act: 3; SR-BI HDL uptake: 13; HIF activator: 0; AHR act: 97*; SR-BI DiI-HDL act: -13; ABCB6 inh MLPCN: 96

Results for Cc1ccc2[nH]c(C)c(/C=N/Nc3nc4ccccc4s3)c2c1 ?
GAA850 FXN act: -2; SR-BI HDL uptake: 122*; HIF activator: 0; AHR act: 65*; SR-BI DiI-HDL act: -122; ABCB6 inh MLPCN: 100

Results for COc1ccc2nc(-c3ccccc3)cc(OC)c2c1 ?
GAA850 FXN act: 6; SR-BI HDL uptake: 6; HIF activator: 2; AHR act: 64*; SR-BI DiI-HDL act: -6; ABCB6 inh MLPCN: 100

Results for O=S(=O)(NC1CCCCC1N1CCN(c2cccc(Cl)c2)CC1)c1ccccc1 (configuration not stated) ?
GAA850 FXN act: 3; SR-BI HDL uptake: 20; AHR act: 3; SR-BI DiI-HDL act: -20; ABCB6 inh MLPCN: 93

How did Cc1ccc(-c2nc(N/N=C/c3cccnc3)c3ccccc3n2)cc1 do in these assays?
GAA850 FXN act: -1; SR-BI HDL uptake: 45; HIF activator: 2; AHR act: 62*; SR-BI DiI-HDL act: -45; ABCB6 inh MLPCN: 94

Results for O=C(Nc1cc(Cl)ccc1-n1cncn1)c1cc(F)c(F)c(F)c1F ?
GAA850 FXN act: 2; SR-BI HDL uptake: 25; HIF activator: 0; AHR act: 56*; SR-BI DiI-HDL act: -25; ABCB6 inh MLPCN: 99

What do the screens show for `COc1ccc(C(=O)N/C(=C/c2cccs2)c2nc3ccccc3[nH]2)cc1OC`?
GAA850 FXN act: 6; SR-BI HDL uptake: -1; HIF activator: 0; AHR act: 35; SR-BI DiI-HDL act: 1; ABCB6 inh MLPCN: 90

What do the screens show for `CC1(C(=O)NS(=O)(=O)c2ccccc2C(F)(F)F)CCN1C(=O)CC1CCCCC1` (configuration not stated)?
GAA850 FXN act: 2; ABCB6 inh MLPCN: 99

Results for O=[N+]([O-])CC(=Nc1ccc(Cl)cc1)N/N=C\c1oc(O)c2ccccc12 ?
GAA850 FXN act: 2; SR-BI HDL uptake: 15; HIF activator: -39; AHR act: 95*; SR-BI DiI-HDL act: -15; ABCB6 inh MLPCN: 99

Results for O=C(NCCc1ccc(Cl)cc1)C1CCC(=O)N1Cc1ccccc1Cl (configuration not stated) ?
GAA850 FXN act: -2; SR-BI HDL uptake: -2; HIF activator: 0; AHR act: 0; SR-BI DiI-HDL act: 2; ABCB6 inh MLPCN: 96

What do the screens show for `CSc1nc2ccccc2n1Cc1c(Cl)cccc1Cl`?
GAA850 FXN act: 4; SR-BI HDL uptake: 2; HIF activator: 0; AHR act: 4; SR-BI DiI-HDL act: -2; ABCB6 inh MLPCN: 94

How did COc1cc(NC2CCCCC2O)c2nc(-c3ccc(Cl)cc3)ccc2c1 (configuration not stated) do in these assays?
GAA850 FXN act: 6; SR-BI HDL uptake: 80*; HIF activator: 2; AHR act: 16; SR-BI DiI-HDL act: -80; ABCB6 inh MLPCN: 102

How did N#CC(C(=S)Nc1ccccc1)c1nc2ccccc2[nH]1 (configuration not stated) do in these assays?
GAA850 FXN act: 2; SR-BI HDL uptake: 69; HIF activator: 2; AHR act: 73*; SR-BI DiI-HDL act: -69; ABCB6 inh MLPCN: 93

What do the screens show for `Cc1cccc(NC(=O)c2cc(S(=O)(=O)N3CCCCC3)c[nH]2)c1`?
GAA850 FXN act: 1; ABCB6 inh MLPCN: 99

How did Oc1ccc2ccccc2c1C=Nc1ccccc1-c1nc2ccccc2[nH]1 do in these assays?
GAA850 FXN act: 0; SR-BI HDL uptake: 51; HIF activator: 1; AHR act: 65*; SR-BI DiI-HDL act: -51; ABCB6 inh MLPCN: 97

How did O=C(Nc1ccc(F)c(Cl)c1)c1ccccc1 do in these assays?
GAA850 FXN act: 3; SR-BI HDL uptake: 11; AHR act: 56*; SR-BI DiI-HDL act: -11; ABCB6 inh MLPCN: 92

How did c1ccc(-c2nnc(-c3ccncc3)o2)cc1 do in these assays?
GAA850 FXN act: 5; SR-BI HDL uptake: -34; HIF activator: 1; AHR act: 1; SR-BI DiI-HDL act: 34; ABCB6 inh MLPCN: 95

High-throughput results from PubChem.
